The values that follow come from paper PMC4304654 (Bioorganic & medicinal chemistry, 2012).

In brackets after ≈: the same amount, converted by molar mass. A value given as a limit tells only on which side of the number the result lay.

The conditions of data set [1]: sodium acetate fibrillization assay buffer; previously reported data ref 7; cited from earlier work.
Data set [2] has as its target T1, K18 tau fragment (amino acids 244–369) bearing the P301L mutation (K18PL) (Homo sapiens, UniProt P10636, P618L). As to conditions: 50 μM compound concentration; previously reported data ref 7; cited from earlier work.
The nature of data set [3]: Aqueous solubility in the sodium acetate buffer of the fibrillization assay. The class given is physicochemical.
Data set [4] is described as follows: Brain and plasma levels 1 h after i.p. administration of 5 mg/kg. It is filed as in vivo, B6C3F1 mice. To be noted: mice. Summed up: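 Mice got a single i.p. 5 mg/kg dose of test compound and were sacrificed 1 h later. Perfused brain hemispheres were sonicated in 10 mM ammonium acetate, pH 5.7 (50% w/v). Plasma came from EDTA-treated blood spun 10 min at 4500g, 4 °C. Samples were acetonitrile-precipitated and spun at 15000g. Supernatants went to LC-MS/MS (MRM, C18, 35 °C) and were quantified against matrix-matched linear standard curves.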

The nature of data set [5]: Unbound fraction in plasma by rapid equilibrium dialysis. The class given is in vitro ADME. To be noted: mouse, pH 7.4. A general note: In equilibrium dialysis only unbound substance equilibrates across the membrane.
In data set [6] the target is T1, K18 tau fragment (amino acids 244–369) bearing the P301L mutation (K18PL). In words: Heparin-induced K18PL tau fibrillization, thioflavin-T. It is filed as biochemical. An outline of the steps: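 Heparin-induced fibrillization of the P301L K18 tau fragment (residues 244–369) in sodium acetate buffer, with test compound at a range of concentrations, each in triplicate. Read-out is thioflavin-T fluorescence of cross-beta fibrils. IC50 comes from a sigmoidal fit of the concentration-response, from one curve fit or the mean of 2 or more separate analyses. Maximal % inhibition is also reported.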

T1 sequence (P10636 561-686 P618L): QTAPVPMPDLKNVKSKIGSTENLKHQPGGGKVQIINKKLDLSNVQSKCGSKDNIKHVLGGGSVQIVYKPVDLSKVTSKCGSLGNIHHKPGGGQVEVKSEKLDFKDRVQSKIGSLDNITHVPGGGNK

As to `CCOC(=O)c1nn(-c2ccc(Cl)cc2)c(=O)c2c(N)scc12` [Compound 29, Ethyl 5-amino-3-(4-chlorophenyl)-4-oxo-3,4-dihydrothieno-[3,4-d]pyridazine-1-carboxylate], the “Solubility in assay buffer, upper solubility limit” value in data set [1] is 13 µM (≈ 4.55 µg/mL). In addition, the “K18PL centrifugation assay % Soluble” value in data set [2] is given as 47%.
With `Nc1scc2c(C(=O)O)nn(-c3ccc(Cl)cc3)c(=O)c12` [Compound 37, 5-Amino-3-(4-chlorophenyl)-4-oxo-3,4-dihydrothieno[3,4-d]pyridazine-1-carboxylic acid], the “Solubility in assay buffer, upper solubility limit” value in data set [1] is more than 200 µM. Moreover, the “K18PL centrifugation assay % Soluble” value in data set [2] was 74%.
As a reminder, the solubility is the concentration that dissolves in the medium under given conditions. Low readings indicate little dissolved substance, high ones much dissolved substance. As a reminder, the fraction unbound is the share of the substance not bound to proteins or other matrix. Lower therefore signals little free substance. As to `CC(C)NC(=O)c1nn(-c2ccc(F)cc2)c(=O)c2c(N)scc12` [Compound 42, 5-Amino-3-(4-fluorophenyl)-N-isopropyl-4-oxo-3,4-dihydrothieno[3,4-d]pyridazine-1-carboxamide], the solubility in data set [3] was more than 200 µM. Moreover, the “B/P (total), brain-to-plasma ratio” value in data set [4] (1 h after 5 mg/kg i.p.) was “unity”. The molecule further returned a fraction unbound at 5 h, 1 μM in data set [5] of 0.057 ± 0.005.
The like results for `Nc1scc2c(C(=O)NCC(F)(F)F)nn(-c3ccc(F)cc3)c(=O)c12` [Compound 44, 5-Amino-3-(4-fluorophenyl)-4-oxo-N-(2,2,2-trifluoroethyl)-3,4-dihydrothieno[3,4-d]pyridazine-1-carboxamide] were, in that order, more than 200 µM, “unity” and 0.022 ± 0.002.
In data set [3], `Cc1n[nH]c(=O)c2c(N)scc12` [Compound 55, 7-Amino-4-methylthieno[3,4-d]pyridazin-1(2H)-one] gave a solubility of more than 200 µM. Further, the “Inhibition in the K18PL fibrillization assay” value (from here on “Inhibition”) in data set [6] is given as “near full inhibition”. In addition, the “Plasma levels 1 h after dosing” value in data set [4] (5 mg/kg i.p.) was “low plasma levels”. In data set [4] (1 h after 5 mg/kg i.p.), the Brain level entry was “BLD ^d” and the Plasma level entry is “BLD ^d”.
The molecule `Cc1nn(C)c(=O)c2c(N)scc12` [Compound 56, 7-Amino-2,4-dimethylthieno[3,4-d]pyridazin-1(2H)-one] had a solubility in data set [3] of more than 200 µM. Further, the “Inhibition” value in data set [6] is “near full inhibition”. For the same molecule, the Brain level result in data set [4] (1 h after 5 mg/kg i.p.) is “BLD ^d”.
Consider `Cc1nn(Cc2ccccc2)c(=O)c2c(N)scc12` [Compound 62, 7-Amino-2-benzyl-4-methylthieno[3,4-d]pyridazin-1(2H)-one], for which the concentration in solution in data set [3] (solubility) came to 80 µM (≈ 21.7 µg/mL). The molecule further displayed a fraction unbound at 5 h, 1 μM in data set [5] of 0.04 ± 0.01.
For `CCOC(=O)c1nn(-c2ccc(Cl)cc2)c(=O)c2c(N)sc(Cl)c12` [Compound 67, Ethyl 5-amino-7-chloro-3-(4-chlorophenyl)-4-oxo-3,4-dihydrothieno[3,4-d]pyridazine-1-carboxylate], the solubility in data set [3] was 32 µM (≈ 12.3 µg/mL). In addition, the “Inhibition” value in data set [6] is “near full inhibition”.
The like results for `CCOC(=O)c1nn(-c2ccc(Cl)cc2)c(=O)c2c(N)sc(Br)c12` [Compound 68, Ethyl 5-amino-7-bromo-3-(4-chlorophenyl)-4-oxo-3,4-dihydrothieno[3,4-d]pyridazine-1-carboxylate] were, in that order, 12.8 µM (≈ 5.49 µg/mL) and “near full inhibition”.
As to `CCOC(=O)c1nn(-c2ccc(Cl)cc2)c(=O)c2c1C(O)NC2=O` (centres unmarked) [Compound 69, Ethyl 2-(4-chlorophenyl)-5-hydroxy-1,7-dioxo-2,5,6,7-tetrahydro-1H-pyrrolo[3,4-d]pyridazine-4-carboxylate], the solubility in data set [3] was more than 200 µM.
Turning to `O=C(O)c1nn(-c2ccc(F)cc2)c(=O)c2c1CSC2=O` [Compound 70, 3-(4-Fluorophenyl)-4,5-dioxo-3,4,5,7-tetrahydrothieno[3,4-d]pyridazine-1-carboxylic acid], the solubility in data set [3] is more than 200 µM. Also, the “Inhibition” value in data set [6] is “near full inhibition”.
Turning to `CC(C)NC(=O)c1nn(-c2ccc(Cl)cc2)c(=O)c2c1CSC2=O` [Compound 72, 3-(4-Chlorophenyl)-N-isopropyl-4,5-dioxo-3,4,5,7-tetrahydrothieno[3,4-d]pyridazine-1-carboxamide], in data set [6], the “Inhibition” value was “near full inhibition”. In data set [4] (1 h after 5 mg/kg i.p.), the “Brain penetration” value is “not brain-penetrant”.
